Blank lines part the entries; values can stand above or below the molecule they belong to.
Legend:
FM3A [1] = experiment: Percent inhibition of growth against mouse mammary FM3A cells; assay type: cell-based; set-up: concentration or dose not given beside the values
Procedure, shortened: (§1)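 Mouse mammary tumor FM3A cells in culture served as the mammalian cytotoxicity counterscreen. EC50 was determined; where no activity was found at 10 μM, percent growth inhibition at that concentration was given.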

[2] = Selectivity as the ratio of EC50 value for FM3A cells to that of Plasmodium falciparum.; assay type: functional
Procedure, shortened: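 Selectivity was taken as the mean EC50 in FM3A cells divided by the mean EC50 against P. falciparum FCR-3.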

FM3A [3] = experiment: Effective concentration against mouse mammary FM3A cells; assay type: ADME, cell-based; procedure, shortened: as §1
Plasmodium falciparum = experiment: In vitro antimalarial activity against Plasmodium falciparum; assay type: functional, organism-based
Procedure, shortened: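 Chloroquine-sensitive P. falciparum FCR-3 strain cultured in vitro. EC50 was determined.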

Plasmodium berghei = experiment: Antimalarial activity against Plasmodium berghei infected mice (Mus musculus) after intramuscular administration at a dose 100 mg/kg/day; assay type: ADME, organism-based; set-up: route intramuscular; details: im
Procedure, shortened: (§2)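 P. berghei NK 65 strain in mice, five per group. Compounds in olive oil were given ip or im once daily on days 0–3, starting on the day of infection. Parasitemia was read on day 4 from Giemsa-stained tail blood smears, counting 1×10^4 erythrocytes per film, and suppression calculated against DMSO sham-treated infected controls. Survival was recorded in days. Values are means of five mice, one test.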

Mus musculus [4] = experiment: Mice survival days reported after intramuscular administration; assay type: ADME, organism-based; details: in vivo, im; procedure, shortened: as §2
Mus musculus [5] = experiment: Mice survival days reported after intraperitoneal administration; assay type: ADME, organism-based; details: in vivo, ip; procedure, shortened: as §2

SMILES: COC12CCC[C@H](CC(C)(CI)OO1)C2 (some centres not stated)
- Inhibition (FM3A [1]): 6%
- Selectivity [2]: >32
- EC50 (FM3A [3]): > 80 µM
- EC50 (Plasmodium falciparum): 2500 nM

SMILES: CCOC(=O)C(I)C12CCCC(C1)C(C)(C)OO2 (configuration not stated)
- inhibition at 100 mg/kg (Plasmodium berghei): 80%
- Selectivity [2]: 282
- Survival (Mus musculus [4]): 9.8 days
- EC50 (FM3A [3]): 3.1 µM
- Survival (Mus musculus [5]): 6.5 days
- EC50 (Plasmodium falciparum): 11 nM

SMILES: C[C@@H]1CC[C@H]2[C@@H](C)C(=O)O[C@@H]3O[C@@]4(C)CC[C@@H]1[C@]32OO4 [ARTEMISININ]
- Selectivity [2]: 1000

- Inhibition (FM3A [1]): 10%
- EC50 (FM3A [3]): > 84 µM
- EC50 (Plasmodium falciparum): 5800 nM
SMILES: CC1(C)OC2(CI)CCCC1C2 (configuration not stated)
- Selectivity [2]: >14

SMILES: COC12C[C@H](CC[C@@H]1C)C(C)(CI)OO2 (some centres not stated)
- Inhibition (FM3A [1]): 8%
- Selectivity [2]: >27
- EC50 (FM3A [3]): > 54 µM
- EC50 (Plasmodium falciparum): 2000 nM

SMILES: CC1(CI)C[C@H]2CCCC(C2)OO1 (some centres not stated)
- Inhibition (FM3A [1]): 47%
- Selectivity [2]: >32
- EC50 (FM3A [3]): > 96 µM
- EC50 (Plasmodium falciparum): 3000 nM

SMILES: COC12CCC[C@@H](C1)C(C)(CI)OO2 (some centres not stated)
- Inhibition (FM3A [1]): 19%
- Selectivity [2]: >41
- EC50 (FM3A [3]): > 70 µM
- EC50 (Plasmodium falciparum): 1700 nM

- Inhibition (FM3A [1]): 34%
- EC50 (FM3A [3]): > 210 µM
- EC50 (Plasmodium falciparum): 120000 nM
SMILES: CC1(CI)C[C@H]2CCCCC2O1 (some centres not stated)
- Selectivity [2]: >2

SMILES: CC1(C)OOC2(CI)CCCC1C2 (configuration not stated)
- inhibition at 100 mg/kg (Plasmodium berghei): 99%
- Selectivity [2]: 1700
- Survival (Mus musculus [4]): 9.6 days
- EC50 (FM3A [3]): 68 µM
- Survival (Mus musculus [5]): 7 days
- EC50 (Plasmodium falciparum): 40 nM

SMILES: CC1(CI)C[C@H]2CCCC[C@@H]2OO1 (relative stereo)
- Selectivity [2]: 44
- EC50 (FM3A [3]): 66 µM
- EC50 (Plasmodium falciparum): 1500 nM

SMILES: COC12CCC[C@@H](C1)C(I)C(C)(C)OO2 (some centres not stated)
- Inhibition (FM3A [1]): 10%
- Selectivity [2]: >4
- EC50 (FM3A [3]): > 64 µM
- EC50 (Plasmodium falciparum): 15000 nM

SMILES: CC12CCC[C@@H](C1)C(C)(CI)OO2 (some centres not stated)
- Inhibition (FM3A [1]): 10%
- Selectivity [2]: >6462
- EC50 (FM3A [3]): > 84 µM
- EC50 (Plasmodium falciparum): 13 nM

- Inhibition (FM3A [1]): 0%
- EC50 (FM3A [3]): > 48 µM
- EC50 (Plasmodium falciparum): 1000 nM
SMILES: CC12CCC[C@H](C1)C(C)(CI)O2 (some centres not stated)
- Selectivity [2]: >48

From ChEMBL document CHEMBL1135976, “Antimalarial activity of yingzhaosu A analogues” (J Med Chem, 2002)
